ChEMBL document CHEMBL4406821, “Novel dual inhibitors targeting CDK4 and VEGFR2 synergistically suppressed cancer progression and angiogenesis” (Eur J Med Chem, 2019)
The source made the active and inactive calls. The rule behind the calls is not given here.

How the values were obtained:
SiHa [1] = assay: Antitumor activity against human SiHa cells xenografted in NOD/SCID BALB/c mouse assessed as reduction in Ki67 expression at 40 mg/kg, po measured after 21 days by hematoxylin and eosin staining based immunohistochemistry; format: functional, organism-based
How it was run: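 Female NOD/SCID Balb/c mice, 6–8 weeks old, received 2×10^6 SiHa cells subcutaneously in the right flank. Once tumors reached 100 mm³, mice were randomized, 5 per group, and gavaged once daily for 21 days. Formalin-fixed, paraffin-embedded tumor sections were stained with Ki67 or CD31 antibody (1:100, 4 °C overnight), then biotin secondary and ABC-peroxidase/DAB, with hematoxylin counterstain.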

MDA-MB-231 [2] = assay: Induction of apoptosis in human MDA-MB-231 cells at 40 nM incubated for 48 hrs by annexin V FITC and propidium iodide staining based flow cytometry; format: functional, cell-based
How it was run: (§1)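 Annexin V-FITC/PI double staining with flow-cytometric readout. MDA-MB-231, T-47D, SiHa and HeLa cells were treated with graded concentrations for 48 h. MDA-MB-231 and T-47D were grown in DMEM and SiHa in 1640 medium, each with 10% FBS and 1% penicillin/streptomycin at 37°C under 5% CO2. Early- and late-stage apoptotic fractions were scored.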

SiHa [3] = assay: Antiproliferative activity against human SiHa cells assessed as reduction in cell viability at 40 to 80 nM incubated for 48 hrs by EdU staining based laser scanning confocal microscopy; format: functional
How it was run: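 Cells, 5×10^4, were seeded in 24-well plates and treated for 48 h. They were then labeled using an EdU Apollo 488 imaging kit with Hoechst 33342 nuclear stain and imaged by laser scanning confocal microscopy. Percent EdU-positive cells = EdU-positive/Hoechst-stained × 100%.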

SiHa [4] = assay: Induction of apoptosis in human SiHa cells assessed as increase in late apoptotic cells at 20 to 40 nM incubated for 48 hrs by annexin V FITC and propidium iodide staining based flow cytometry; format: functional, cell-based; how it was run: as §1
[5] = Toxicity in NOD/SCID BALB/c mouse xenografted with human SiHa cells assessed as toxic effects in lungs at 40 mg/kg, po administered for 48 hrs by hematoxylin and eosin staining method; format: organism-based; details: in vivo
[6] = AUMC (0 to t) in Sprague-Dawley rat at 10 mg/kg at 10 mg/kg, po by HPLC-MS analysis; format: ADME, organism-based; details: in vivo
How it was run: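 Rats fitted with jugular vein catheters for serial blood sampling. Compound dissolved in saline with 5% (v/v) DMSO and given as a single 10 mg/kg dose iv or po after an overnight fast, n = 5 per group. Plasma isolated at once and measured by HPLC with tandem MS detection. Parameters derived by noncompartmental fitting.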

[7] = biological target: Activin receptor type-1-like (Homo sapiens) (UniProt P37023); assay: Inhibition of recombinant human ALK1 (142 to end residues) at 1 uM using casein as substrate incubated for 40 mins in presence of [gamma-33P]-ATP by scintillation counting method relative to control
How it was run: (§2)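 Kinase panel profiling at 1 μM performed by Eurofins KinaseProfiler; percent inhibition reported as mean of two independent experiments.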

[8] = biological target: 5'-AMP-activated protein kinase catalytic subunit alpha-1 (Homo sapiens) (UniProt Q13131); assay: Inhibition of recombinant full length human AMPKalpha1 at 1 uM using AMARAASAAALAR as substrate incubated for 40 mins in presence of [gamma-33P]-ATP by scintillation counting method relative to control; how it was run: as §2
[9] = biological target: Activin receptor type-1B (Homo sapiens) (UniProt P36896); assay: Inhibition of recombinant human ALK4 (150 to end residues) at 1 uM using as casein substrate incubated for 40 mins in presence of [gamma-33P]-ATP by scintillation counting method relative to control; how it was run: as §2
[10] = biological target: Tyrosine-protein kinase receptor UFO (Homo sapiens) (UniProt P30530); assay: Inhibition of recombinant human AXL (473 to end residues) at 1 uM using KKSRGDYMTMQIG as substrate incubated for 40 mins in presence of [gamma-33P]-ATP by scintillation counting method relative to control; how it was run: as §2
[11] = biological target: Discoidin domain-containing receptor 2 (Homo sapiens) (UniProt Q16832); assay: Inhibition of recombinant human DDR2 (467 to end residues) at 1 uM using KKSRGDYMTMQIG as substrate incubated for 40 mins in presence of [gamma-33P]-ATP by scintillation counting method relative to control; how it was run: as §2
[12] = biological target: Ephrin type-B receptor 2 (Homo sapiens) (UniProt P29323); assay: Inhibition of recombinant human EPhB2 (560 to end residues) at 1 uM using poly(Glu, Tyr) 4:1 as substrate incubated for 40 mins in presence of [gamma-33P]-ATP by scintillation counting method relative to control
[13] = tested on: Mast/stem cell growth factor receptor Kit (Homo sapiens), P10721 [D816V]; assay: Inhibition of recombinant human cKIT D816V mutant (544 to end residues) at 1 uM using poly(Glu, Tyr) 4:1 as substrate incubated for 40 mins in presence of [gamma-33P]-ATP by scintillation counting method relative to control
How it was run: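 Tested at a single 1 uM in an outsourced commercial kinase-profiling panel, read as percent inhibition. Each value is the mean of two independent experiments.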

[14] = biological target: LIM domain kinase 2 (Homo sapiens) (UniProt P53671); assay: Inhibition of recombinant human LIMK2 at 1 uM incubated for 40 mins in presence of [gamma-33P]-ATP by scintillation counting method relative to control
[15] = tested on: Hepatocyte growth factor receptor (Homo sapiens), P08581 [D1246H]; assay: Inhibition of recombinant human Met D1246H mutant (974 to end residues) at 1 uM using KKKGQEEEYVFIE as substrate incubated for 40 mins in presence of [gamma-33P]-ATP by scintillation counting method relative to control
[16] = biological target: RAC-gamma serine/threonine-protein kinase (Homo sapiens) (UniProt Q9Y243); assay: Inhibition of recombinant human PKBgamma (117 to end residues) at 1 uM using GRPRTSSFAEGKK as substrate incubated for 40 mins in presence of [gamma-33P]-ATP by scintillation counting method relative to control
[17] = tested on: PI3-kinase p110-alpha/p85-alpha (Homo sapiens), P27986+P42336 [E542K]; assay: Inhibition of recombinant human full length PI3K p110alpha/p85alpha E542K mutant at 1 uM using phosphatidylinositol 4,5-bisphosphate as substrate incubated for 40 mins in presence of [gamma-33P]-ATP by scintillation counting method relative to control; format: protein-complex assay
MDA-MB-231 [18] = assay: Induction of cell cycle arrest in human MDA-MB-231 cells assessed as decrease in accumulation in S phase at 20 to 40 nM incubated for 36 hrs by propidium iodide staining based flow cytometry; format: functional
How it was run: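 Cells were treated with graded concentrations for 36 h, then fixed overnight in 70% ice-cold ethanol at 4°C and resuspended in PBS. Staining used 50 µg/ml PI plus 5 µg/ml RNase at 37°C for 30 min. DNA content was analysed by FACS to give G0/G1, S and G2/M fractions.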

Chain of 5'-AMP-activated protein kinase catalytic subunit alpha-1 (Homo sapiens) (Q13131 whole entry, looked up): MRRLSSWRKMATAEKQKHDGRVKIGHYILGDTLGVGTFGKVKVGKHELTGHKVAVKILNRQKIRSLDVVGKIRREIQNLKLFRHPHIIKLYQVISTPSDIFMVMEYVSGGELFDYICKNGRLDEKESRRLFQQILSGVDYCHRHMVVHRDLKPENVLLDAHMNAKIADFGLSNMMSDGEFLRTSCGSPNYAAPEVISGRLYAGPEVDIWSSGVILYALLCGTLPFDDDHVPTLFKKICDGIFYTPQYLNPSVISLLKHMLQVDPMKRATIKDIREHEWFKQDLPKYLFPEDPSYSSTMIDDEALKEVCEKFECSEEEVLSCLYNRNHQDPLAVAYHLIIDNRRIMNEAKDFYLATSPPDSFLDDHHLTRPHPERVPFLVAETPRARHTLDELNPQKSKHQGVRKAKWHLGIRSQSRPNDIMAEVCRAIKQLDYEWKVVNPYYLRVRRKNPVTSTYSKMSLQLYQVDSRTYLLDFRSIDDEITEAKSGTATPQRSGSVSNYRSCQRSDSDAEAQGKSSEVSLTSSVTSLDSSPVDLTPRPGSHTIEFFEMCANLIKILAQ
Chain of Ephrin type-B receptor 2 (Homo sapiens) (P29323 whole entry): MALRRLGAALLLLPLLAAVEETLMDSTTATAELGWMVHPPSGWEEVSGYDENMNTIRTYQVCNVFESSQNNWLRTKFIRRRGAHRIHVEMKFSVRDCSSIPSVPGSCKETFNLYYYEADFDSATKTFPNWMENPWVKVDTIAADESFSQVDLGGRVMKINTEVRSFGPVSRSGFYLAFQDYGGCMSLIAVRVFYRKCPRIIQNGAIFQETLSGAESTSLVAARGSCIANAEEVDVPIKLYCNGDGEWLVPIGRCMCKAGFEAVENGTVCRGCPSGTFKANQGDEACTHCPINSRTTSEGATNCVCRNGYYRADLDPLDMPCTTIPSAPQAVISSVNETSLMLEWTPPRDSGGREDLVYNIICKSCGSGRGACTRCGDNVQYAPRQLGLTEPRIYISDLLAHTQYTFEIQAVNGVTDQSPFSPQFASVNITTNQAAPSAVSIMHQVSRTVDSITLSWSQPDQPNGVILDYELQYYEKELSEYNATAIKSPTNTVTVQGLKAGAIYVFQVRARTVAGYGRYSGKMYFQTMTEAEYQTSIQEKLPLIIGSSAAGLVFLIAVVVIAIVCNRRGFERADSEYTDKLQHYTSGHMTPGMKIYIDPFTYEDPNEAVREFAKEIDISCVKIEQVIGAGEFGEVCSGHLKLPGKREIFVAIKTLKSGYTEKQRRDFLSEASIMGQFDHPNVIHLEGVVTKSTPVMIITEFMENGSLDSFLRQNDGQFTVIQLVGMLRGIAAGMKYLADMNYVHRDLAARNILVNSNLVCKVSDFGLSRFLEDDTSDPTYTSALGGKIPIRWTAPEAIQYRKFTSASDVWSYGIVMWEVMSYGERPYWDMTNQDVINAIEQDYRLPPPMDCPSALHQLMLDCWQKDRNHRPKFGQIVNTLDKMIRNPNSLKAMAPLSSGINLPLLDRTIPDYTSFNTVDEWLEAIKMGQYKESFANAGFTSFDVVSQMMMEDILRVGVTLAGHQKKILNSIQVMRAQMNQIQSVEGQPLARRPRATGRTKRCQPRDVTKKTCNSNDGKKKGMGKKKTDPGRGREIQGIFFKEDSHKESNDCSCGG
Chain of RAC-gamma serine/threonine-protein kinase (Homo sapiens) (Q9Y243 whole entry): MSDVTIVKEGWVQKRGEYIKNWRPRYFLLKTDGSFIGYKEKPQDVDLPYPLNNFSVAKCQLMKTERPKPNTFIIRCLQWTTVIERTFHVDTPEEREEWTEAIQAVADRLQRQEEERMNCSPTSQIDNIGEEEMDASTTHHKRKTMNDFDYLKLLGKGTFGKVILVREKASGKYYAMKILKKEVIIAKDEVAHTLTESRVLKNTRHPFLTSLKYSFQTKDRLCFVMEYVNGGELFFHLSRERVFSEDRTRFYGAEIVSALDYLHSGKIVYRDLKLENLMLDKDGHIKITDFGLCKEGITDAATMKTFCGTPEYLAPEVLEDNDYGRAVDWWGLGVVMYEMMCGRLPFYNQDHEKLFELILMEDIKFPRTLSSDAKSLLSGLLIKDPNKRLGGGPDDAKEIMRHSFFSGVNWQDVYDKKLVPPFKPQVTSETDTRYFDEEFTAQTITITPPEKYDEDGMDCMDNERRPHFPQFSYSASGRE
Chain of Hepatocyte growth factor receptor (Homo sapiens), P08581 [D1246H] (P08581 with tags, fused parts or gaps D1246H): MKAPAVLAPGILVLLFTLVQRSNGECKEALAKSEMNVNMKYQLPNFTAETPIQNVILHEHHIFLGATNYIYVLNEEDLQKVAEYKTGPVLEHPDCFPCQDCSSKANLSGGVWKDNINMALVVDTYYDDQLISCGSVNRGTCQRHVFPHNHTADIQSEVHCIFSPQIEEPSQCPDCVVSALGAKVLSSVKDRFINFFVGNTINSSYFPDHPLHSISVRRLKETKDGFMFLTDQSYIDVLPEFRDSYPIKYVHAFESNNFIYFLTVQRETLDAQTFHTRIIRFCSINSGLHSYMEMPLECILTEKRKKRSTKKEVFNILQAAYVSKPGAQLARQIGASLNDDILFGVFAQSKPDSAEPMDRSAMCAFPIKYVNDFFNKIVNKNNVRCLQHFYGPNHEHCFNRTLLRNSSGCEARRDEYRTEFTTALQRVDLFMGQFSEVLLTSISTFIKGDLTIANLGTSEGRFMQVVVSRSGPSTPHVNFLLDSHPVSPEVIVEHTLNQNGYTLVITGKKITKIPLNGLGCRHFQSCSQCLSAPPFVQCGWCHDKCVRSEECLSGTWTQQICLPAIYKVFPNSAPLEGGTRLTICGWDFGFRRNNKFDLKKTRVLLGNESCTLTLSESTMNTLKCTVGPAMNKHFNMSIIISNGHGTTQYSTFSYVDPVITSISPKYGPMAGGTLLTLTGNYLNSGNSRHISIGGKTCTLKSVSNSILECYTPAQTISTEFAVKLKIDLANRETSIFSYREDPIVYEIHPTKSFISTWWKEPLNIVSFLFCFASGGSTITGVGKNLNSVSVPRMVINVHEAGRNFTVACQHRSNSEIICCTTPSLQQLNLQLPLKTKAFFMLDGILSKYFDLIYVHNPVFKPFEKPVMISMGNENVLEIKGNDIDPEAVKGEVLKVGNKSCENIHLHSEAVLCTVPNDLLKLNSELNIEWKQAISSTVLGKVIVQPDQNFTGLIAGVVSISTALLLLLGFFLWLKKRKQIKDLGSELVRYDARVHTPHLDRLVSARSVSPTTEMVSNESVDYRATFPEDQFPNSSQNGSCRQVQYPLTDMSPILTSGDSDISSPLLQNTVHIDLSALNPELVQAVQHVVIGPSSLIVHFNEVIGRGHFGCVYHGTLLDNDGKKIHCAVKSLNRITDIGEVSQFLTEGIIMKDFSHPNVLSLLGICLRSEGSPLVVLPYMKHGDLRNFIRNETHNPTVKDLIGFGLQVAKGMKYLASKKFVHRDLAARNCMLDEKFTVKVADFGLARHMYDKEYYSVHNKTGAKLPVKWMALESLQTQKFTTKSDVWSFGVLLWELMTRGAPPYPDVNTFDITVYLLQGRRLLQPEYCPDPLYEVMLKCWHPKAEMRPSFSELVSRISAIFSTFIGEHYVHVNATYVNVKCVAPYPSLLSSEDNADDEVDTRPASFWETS
Chain of Tyrosine-protein kinase receptor UFO (Homo sapiens) (P30530 whole entry, the tested form may be a part): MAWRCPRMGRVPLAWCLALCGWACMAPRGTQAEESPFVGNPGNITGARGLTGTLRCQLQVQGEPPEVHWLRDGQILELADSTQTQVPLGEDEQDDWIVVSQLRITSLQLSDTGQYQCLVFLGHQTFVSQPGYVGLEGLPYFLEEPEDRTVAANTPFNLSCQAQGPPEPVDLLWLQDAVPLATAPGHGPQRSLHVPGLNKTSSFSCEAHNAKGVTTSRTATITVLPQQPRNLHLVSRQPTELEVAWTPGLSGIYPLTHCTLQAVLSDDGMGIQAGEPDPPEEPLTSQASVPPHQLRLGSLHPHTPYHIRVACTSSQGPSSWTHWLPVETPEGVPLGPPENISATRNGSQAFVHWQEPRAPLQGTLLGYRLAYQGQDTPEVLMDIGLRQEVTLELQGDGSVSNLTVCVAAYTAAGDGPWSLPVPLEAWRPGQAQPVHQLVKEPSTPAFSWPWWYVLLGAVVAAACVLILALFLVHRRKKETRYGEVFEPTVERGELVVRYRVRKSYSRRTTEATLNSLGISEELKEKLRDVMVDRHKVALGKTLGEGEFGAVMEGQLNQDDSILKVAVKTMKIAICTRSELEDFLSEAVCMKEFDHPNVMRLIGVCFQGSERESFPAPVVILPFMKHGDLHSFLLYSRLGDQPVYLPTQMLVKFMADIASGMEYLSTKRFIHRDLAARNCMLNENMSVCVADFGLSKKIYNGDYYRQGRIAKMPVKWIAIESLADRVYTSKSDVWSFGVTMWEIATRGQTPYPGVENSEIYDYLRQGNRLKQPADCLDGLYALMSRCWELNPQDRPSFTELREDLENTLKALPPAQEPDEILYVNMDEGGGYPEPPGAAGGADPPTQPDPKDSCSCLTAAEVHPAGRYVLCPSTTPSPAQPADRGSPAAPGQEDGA
Chain of LIM domain kinase 2 (Homo sapiens) (P53671 whole entry, looked up, the tested form may be a part): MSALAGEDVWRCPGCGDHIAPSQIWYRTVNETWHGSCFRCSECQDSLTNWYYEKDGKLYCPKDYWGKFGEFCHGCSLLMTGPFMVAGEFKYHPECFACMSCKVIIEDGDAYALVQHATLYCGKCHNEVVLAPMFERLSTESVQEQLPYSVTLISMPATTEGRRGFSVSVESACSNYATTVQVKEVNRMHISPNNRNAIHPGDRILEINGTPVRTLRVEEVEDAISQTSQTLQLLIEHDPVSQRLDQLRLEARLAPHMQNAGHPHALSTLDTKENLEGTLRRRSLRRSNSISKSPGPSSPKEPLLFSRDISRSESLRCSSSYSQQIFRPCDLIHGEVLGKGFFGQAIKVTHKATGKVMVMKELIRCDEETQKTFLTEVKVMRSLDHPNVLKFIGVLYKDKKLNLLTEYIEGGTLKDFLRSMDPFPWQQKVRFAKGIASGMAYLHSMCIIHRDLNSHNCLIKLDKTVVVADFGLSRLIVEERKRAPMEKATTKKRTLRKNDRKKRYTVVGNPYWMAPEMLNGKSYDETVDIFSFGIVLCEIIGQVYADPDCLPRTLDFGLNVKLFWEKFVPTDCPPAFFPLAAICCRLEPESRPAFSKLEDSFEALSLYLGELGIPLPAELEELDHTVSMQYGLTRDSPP

| Compound | inhibition (SiHa [1]) | Activity (MDA-MB-231 [2]) | inhibition (SiHa [3]) | Activity (SiHa [4]) | Activity [5] | AUMCt [6] [mg/L.hr] | inhibition [7] [%] | inhibition [8] [%] | inhibition [9] [%] | inhibition [10] [%] | inhibition [11] [%] | inhibition [12] [%] | inhibition [13] [%] | inhibition [14] [%] | inhibition [15] [%] | inhibition [16] [%] | inhibition [17] [%] | Activity (MDA-MB-231 [18]) |
| --- | --- | --- | --- | --- | --- | --- | --- | --- | --- | --- | --- | --- | --- | --- | --- | --- | --- | --- |
| COc1cc2nccc(Oc3ccc(NC(=O)C4(C(=O)Nc5ccc(F)cc5)CC4)cc3)c2cc1OC [CABOZANTINIB] | Active | Active |  |  |  |  |  |  |  |  |  |  |  |  |  |  |  |  |
| Cc1ccc(NC(=O)C2(C(=O)Nc3ccc(Nc4ncc(F)c(-c5cc(F)c6nc(C)n(C(C)C)c6c5)n4)cc3)CC2)cc1 |  |  | Active | Active | Non-Toxic | 21 | 58 | 40 | 46 | 65 | 55 | 23 | 0 | 42 | 55 | 64 | 5 | Active |
